The values below come from publication PMC6387783 (Chemistry & biodiversity, 2018).

The test system of data set [1] is mice. The conditions noted are these: intravenous (tail-vein injection), ref [1]; cited from earlier work.
Data set [2] relates to MCF-7 cells. Type of data set: cell-based, human. The conditions noted are these: peptide 2 μM with R18 1 μM vs peptide alone, HBSS, 10 min, 37 °C. The procedure, abridged: (§1)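 Cells are seeded in μ-slide wells at 20% confluency (HEK293 in poly-L-lysine-coated wells) and grown 24 h, then washed with HBSS (Ca/Mg). Test peptide at 2 μM in HBSS, alone or with R18 1 μM, 10 min, 37 °C, dark; negative control R18 only. Cells washed five times, then live spinning-disk confocal imaging at 37 °C (FAM ex 488 nm, em 525/50 nm). Single-cell intensities background-corrected and normalized to control mean; 30 cells/condition; Kruskal–Wallis test.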

Data set [3] relates to HEK293 cells. In kind it is cell-based, human. To be noted: peptide 2 μM with R18 1 μM vs peptide alone, HBSS, 10 min, 37 °C. In a few lines: as §1

Take FAM-octaarginine amide [compound 1]: the toxicity entry in data set [1] is listed as “highly toxic”. The “effect of membrane dye R18 on peptide permeation” value in data set [2] and in data set [3] was “significantly intensified permeation” in each case.
